# Assay results reported in PubChem BioAssay AID561 (The Scripps Research Institute Molecular Screening Center, 2006).
# About 280 (0.43%) of roughly 65,000 compounds were called active. The full list was thinned out, with actives kept by preference. A number with no mark means an inactive call.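 Rule for the calls: active = inhibition above the mean of all tested compounds plus 3 SD (cut at about 52% in these data); inactive = the rest.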
# Molecular target: Nuclear receptor ROR-alpha (Homo sapiens) (UniProt P35398)
# Experiment: inhibitors of orphan receptor RORA, primary screen, cell-based, luminescence (AID 561)
# Conditions: CHO-K1 Gal4-RORA LBD luciferase reporter, at 10 µM, hits give high values
# Outline: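 Test system – CHO-K1 Gal4-RORA LBD luciferase reporter cells · Schedule – 20 h at 37 °C · Signal – luminescence from basal luciferase reporter expression · Measure – percent inhibition of basal reporter luminescence, control-normalized · Control set – -RORA mock-transfected DMSO wells 100%, +RORA DMSO wells 0%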
# Chain of Nuclear receptor ROR-alpha (Homo sapiens) (P35398 whole entry, looked up): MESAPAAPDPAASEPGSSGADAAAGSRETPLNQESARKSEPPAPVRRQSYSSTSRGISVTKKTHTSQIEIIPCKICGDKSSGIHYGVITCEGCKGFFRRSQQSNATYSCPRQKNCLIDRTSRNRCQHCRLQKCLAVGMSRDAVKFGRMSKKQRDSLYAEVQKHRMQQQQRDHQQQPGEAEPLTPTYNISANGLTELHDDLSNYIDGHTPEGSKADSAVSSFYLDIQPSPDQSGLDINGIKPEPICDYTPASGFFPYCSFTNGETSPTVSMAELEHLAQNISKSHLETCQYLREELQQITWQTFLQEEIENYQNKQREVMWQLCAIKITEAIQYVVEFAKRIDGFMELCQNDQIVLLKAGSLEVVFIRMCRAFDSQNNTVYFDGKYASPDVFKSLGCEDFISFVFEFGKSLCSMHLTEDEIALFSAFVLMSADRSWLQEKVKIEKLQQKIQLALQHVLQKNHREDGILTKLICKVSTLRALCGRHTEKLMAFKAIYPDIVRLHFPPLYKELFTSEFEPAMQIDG
row,Compound,inhibition
1,Fc1ccc2[nH]c3c(N4CCSCC4)ncnc3c2c1,80.8% (active)
2,C(=C\c1ccccc1)/CSc1nnc(-c2cccnc2)n1Cc1ccco1,-2.8%
3,CS(=O)(=O)c1ccc2nc(NC(=O)C3C4C=CC(C4)C3C(=O)O)sc2c1 (stereo unspecified),0.6%
4,Cc1cccc(NC(=O)c2ccc3ccccc3n2)n1,-83%
5,NC(=O)CSC1=Nc2ccccc2C2=NC(CCC(=O)NCc3ccc(F)cc3)C(=O)N12 (stereo unspecified),17.5%
6,CCS(=O)(=O)N1CCCC(C(=O)NCc2ccc(C)cc2)C1 (stereo unspecified),5.2%
7,Cn1c(-c2ccco2)nc2cc3ccccc3cc21,68.8% (active)
8,O=C(C1CCC1)N1CCc2cc(S(=O)(=O)NCc3cccnc3)ccc21,-16.5%
9,CNC(=O)CN1C(=O)c2ccccc2S1(=O)=O,-15%
10,COc1ccccc1CNC(=O)C1CCN(c2nc3ccccc3o2)CC1,14%
11,COCCCNC(=O)C1CC(=O)N(c2ccc(C)cc2)C1 (stereo unspecified),-6.1%
12,COC(=O)Nc1ncc(CN2C(=O)c3ccccc3C2=O)s1,19.5%
13,COc1ccccc1-n1nnnc1S(=O)(=O)Cc1ccc(Cl)cc1,54.4% (active)
14,CC[C@H]1CN2CCc3cc(OC)c(OC)cc3[C@@H]2C[C@@H]1C[C@H]1NCCc2cc(OC)c(OC)cc21,95.3% (active)
15,Cc1cc(Cl)c(S(=O)(=O)Nc2ccc3c(c2)OCCO3)cc1OCC(N)=O,22.5%
16,CC(=O)Oc1ccc(C(=O)Nc2nccs2)cc1,-61%
17,O=c1oc2cc(O)ccc2cc1-c1ccc(F)cc1,-61.8%
18,CCOC(=O)Cc1c(C)nc2c(C#N)c(C)nn2c1C,-2.8%
19,CCCN(c1ccc(C(C)C)cc1)S(=O)(=O)c1c(C)[nH]c(=O)[nH]c1=O,-10.6%
20,CCOC(=O)/C=c1\s/c(=C\c2ccccc2OC)c(=O)n1CC(=O)N1CCOCC1,3.7%
21,O=C(NCc1ccccc1)C1C(=O)N(Cc2ccccc2)C(=O)C1C1(O)CCCC1 (stereo unspecified),13%
22,O=C(C1CCN(c2nnc(-n3cccc3)s2)CC1)N1CCc2ccccc2C1,8.1%
23,COc1ccc(OCc2cccc(C(=O)N3CCCC3)c2)cc1,-8.9%
24,O=c1cc(-c2ccccc2)nc(N2CCCCC2)[nH]1,-0.2%

row,Compound,inhibition
1,CC(=O)Nc1ccc(-c2cn3cccnc3n2)cc1,-27%
2,CCCCc1nc2ccccc2c(NC(=O)CN2CCN(C)CC2)c1CCC,-1.9%
3,COc1ccc(Nc2oc(-c3ccccc3Cl)nc2C#N)cc1,-98.6%
4,COc1ccccc1NC(=O)c1ccc(C)s1,-48.9%
5,CSc1cccc(NC(=O)C2CCCN2S(=O)(=O)c2ccc3c(c2)CCC(=O)N3)c1 (stereo unspecified),-14%
6,CC(C)(C)c1ccc(C(=O)CSc2ncn[nH]2)cc1,-54.2%
7,O=C1c2oc3ccccc3c(=O)c2C(c2cccc(O)c2)N1c1ccccn1 (stereo unspecified),-9.5%
8,CN1CCCC(OC(=O)COc2ccc(Br)cc2)C1 (stereo unspecified),-27%
9,Nc1ccc(-c2nnc(-c3ccc(-c4ccccc4)cc3)o2)cc1,-60.7%
10,CCOC(=O)C1=C(C)NC(C)=C(C(=O)OCC)C1C1=COCCO1,7.2%
11,Cc1ccc(NC(=O)c2nc[nH]c2C(=O)N2CCCCC2)c(C(=O)c2ccccc2)c1,24.7%
12,COc1ccc(C(=O)Nc2ccc3c(c2)OCO3)cc1OC,-69.8%
13,Cc1ccc(-n2ncc3c2ncn2nc(-c4ccco4)nc32)c(C)c1,-10.8%
14,O=C(O)CC(c1ccccc1)n1cnnn1 (stereo unspecified),15.8%
15,Cc1ccc(Cn2nnc3c(=O)n(CC(=O)N4CCCCC4)cnc32)cc1,19.7%
16,COc1ccc(N=Cc2c(O)[nH]c3ccccc23)cc1OC,-55.7%
17,OC1CN=C2Sc3ccccc3N2C1 (stereo unspecified),10.5%
18,CC(=O)c1cnc(Nc2nc(C)c3cc(C)ccc3n2)nc1C,26.5%
19,CCC(=O)NC(=Nc1nc2ccccc2s1)NC(=O)CC,-48.7%
20,Fc1ccc2[nH]c3c(N4CCN(Cc5ccc6c(c5)OCO6)CC4)ncnc3c2c1,86.3% (active)
21,Cc1ccc(CNC(=O)C2CCCN(S(C)(=O)=O)C2)cc1 (stereo unspecified),-3.7%
22,O=C(CC1NCCNC1=O)Nc1ccc(Oc2ccccc2)cc1 (stereo unspecified),-7.9%
23,COc1cc(-n2c(C)nc3cc(C(=O)NCc4ccco4)ccc32)cc(OC)c1OC,-5.4%
24,O=C(Nc1cccc(Cl)c1)OCc1ccccn1,-69.9%

row,Compound,inhibition
1,CN(C)c1cc(N)c2ccccc2n1 (tested in a mixture with another compound),-3.2%
2,c1ccc(Nc2nc(-c3ccncc3)cs2)nc1,-50.9%
3,CC(=O)NC(Cc1ccc(F)cc1)C(=O)O (stereo unspecified),4.4%
4,COc1ccc(N2CCN(C(=O)CSc3nc4cc(OC)c(OC)cc4cc3C#N)CC2)cc1,8.5%
5,N#Cc1nc(Cc2ccccc2)oc1NCCc1ccccc1,-54.1%
6,O=c1c2cc3c(=O)n(CC4CCCO4)c(=O)c3cc2c(=O)n1CC1CCCO1 (stereo unspecified),5.9%
7,COC(=O)c1ccc(C2NC(=O)NC(C)=C2C(=O)N(C)C)cc1 (stereo unspecified),29.5%
8,c1c2c(cc3sc(N4CCCCC4)nc13)OCCO2,75.4% (active)
9,CC(C)C[C@H](NC(=O)Nc1cccc(C(F)(F)F)c1)C(=O)O,11.1%
10,CCS(=O)(=O)n1nc(-c2ccc(OC)cc2)nc1SC,-52.4%
11,Cc1ccc(NC(=O)NCC(c2cccnc2)N2CCOCC2)cc1 (stereo unspecified),20.8%
12,CC(C)CCNc1nc(N2CCCC2)c2c(c1C#N)CCN(C)C2,-5.2%
13,CCN(CC)S(=O)(=O)c1cc(C(=O)Nc2ccccn2)ccc1C,-59.6%
14,CCc1c(C)sc(NC(=O)c2ccc(Br)o2)c1C(=O)OC,3.7%
15,CC(C)(C)NC(=O)Cn1nnc(-c2ccccc2Cl)n1,-65.9%
16,Cc1ccc(Cc2nc(-c3cccc(C)c3)no2)cc1,-51.5%
17,Cc1cc(C(=O)OCC(=O)NCc2ccco2)c(C)n1-c1ccccc1,-61.4%
18,CC(=O)Nc1ccc(S(=O)(=O)N2CCN(CCCOc3cc(C)ccc3C)CC2)cc1,13.3%
19,O=C(NCCN1CCOCC1)c1ccc2c(c1)ncn2C1CCCC1,-3.7%
20,O=C(Nc1ccc(Cl)cn1)c1cnn2cccnc12,-62%
21,COc1ccc(CN(C(=O)c2cccs2)c2nccs2)cc1OC,-6.9%
22,Clc1ccc(C2CC(c3cccs3)n3ncnc3N2)cc1Cl (stereo unspecified),-4.7%
23,O=C(Cn1c(-c2cncs2)nc2ccccc21)NC1CCCC1,19.7%
24,COCCCNC(=O)Cn1cc(C(=O)C2CC2)c2ccccc21,-7.6%

row,Compound,inhibition
1,Cn1c(SCc2c(F)cccc2Cl)nnc1-c1cnccn1,-62.8%
2,CCOc1cc(C(=O)N2CCc3cc(OC)c(OC)cc3C2)ccc1OC(F)F,57.3% (active)
3,Cc1ccccc1CSc1nnc(-c2cccnc2)n1N,7.1%
4,COc1ccccc1C(=O)C(O)c1ccccc1OC (stereo unspecified),-19.7%
5,O=C(Nc1ccon1)c1cccc(Cl)c1,2.2%
6,O=C(NC1=NCCS1)c1ccc(Cl)s1,-80.1%
7,CCn1c(=N)c(S(=O)(=O)c2ccc(F)cc2)cc2c(=O)n3ccccc3nc21,13.5%
8,CCOc1ccc(S(=O)(=O)N(CC(=O)O)c2ccccc2)cc1,0%
9,CCOC(=O)CSc1nncc2ccc(OC)c(OC)c12,21%
10,CN(c1ccc(C(=O)NCCC2=CCCCC2)cc1)S(C)(=O)=O,-63%
11,O=C(NCc1ccccn1)c1c(O)c2c([nH]c1=O)CCCC2,9.5%
12,CCOC(=O)c1ccc(NC(=O)Cn2nnc(-c3ccc(C)cc3)n2)cc1,-41.7%
13,Cc1cc(C)nc(NC(=O)Nc2ccccc2C(F)(F)F)n1,-29%
14,O=C(Nc1ccc2c(c1)OCO2)C1CC(c2c(F)cccc2Cl)=NO1 (stereo unspecified),-2.1%
15,O=C(CCC(=O)c1cccs1)NCc1ccccc1,2.2%
16,CCCOc1ccccc1C(=O)NCCCC(=O)O,16.7%
17,CN(c1ccccc1)c1ccc(/C=c2\s/c(=C(/C#N)C(=O)C(C)(C)C)n(Cc3ccco3)c2=O)cc1,11.3%
18,Cc1ccc(S(=O)(=O)Nc2ccc3ncccc3c2)cc1,56.7% (active)
19,CCC(CC)C(=O)Nc1cccc(C(=O)N2CCCC2)c1,-11%
20,CC(=O)Nc1cccc(-c2cnc3ccccc3n2)c1,-72.9%
21,COc1ccc(-c2nn(-c3ccccc3)cc2C(=O)Nc2nc(CC(C)=O)ns2)cc1,-0.5%
22,COCCCN(C(=O)Cn1ncc2c(=O)oc3ccc(C)cc3c21)C(C)c1ccncc1 (stereo unspecified),-5.6%
23,Cc1ccc(F)cc1NC(=O)Cc1nn(C)c(=O)c2ccccc12,53.5% (active)
24,COc1ccccc1C1/C(=C(/O)c2ccc(C)cc2)C(=O)C(=O)N1Cc1ccco1 (stereo unspecified),-17.5%
